In ChEMBL document CHEMBL4371072, “Structure-Activity Relationship Studies and Plasmodium Life Cycle Profiling Identifies Pan-Active N-Aryl-3-trifluoromethyl Pyrido[1,2- a]benzimidazoles Which Are Efficacious in an in Vivo Mouse Model of Malaria” (J Med Chem, 2019):
One block for each compound: values may come before it.

Legend:
Plasmodium falciparum [1] = assay: (§1) Antiplasmodial activity against chloroquine-sensitive asexual blood stage of Plasmodium falciparum NF54 infected in human RBC assessed as reduction in [3H]hypoxanthine incorporation preincubated for 48 hrs followed by [3H]hypoxanthine addition measured after 24 hrs by liquid scintillation counting method; format: functional, organism-based
How it was run: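 Asexual blood-stage P. falciparum NF54 assay, run as a modified [3H]-hypoxanthine incorporation assay. Values are the mean of n ≥ 2 assays; determinations differing more than 3-fold were excluded. Chloroquine and artesunate served as controls.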

Plasmodium falciparum [2] = assay: as §1, with “chloroquine-resistant” for “chloroquine-sensitive”, “K1” for “NF54”; format: functional, organism-based
How it was run: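 Asexual blood-stage P. falciparum K1 (multidrug resistant) screened by modified [3H]-hypoxanthine incorporation assay; IC50 as mean of n ≥ 2 assays, replicates differing above 3-fold excluded; chloroquine and artesunate controls.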

Hemozoin = assay: Inhibition of beta hematin formation after 5 hrs by NP40 detergent-based assay
[3] = Resistance index, ratio of IC50 for chloroquine-resistant asexual blood stage of Plasmodium falciparum K1 infected in human RBC to IC50 for chloroquine-sensitive asexual blood stage of Plasmodium falciparum NF54 infected in human RBC; format: functional
Plasmodium falciparum [4] = assay: Antiplasmodial activity against chloroquine-sensitive final late stage of Plasmodium falciparum NF54-Mal8p1.16-GFP-Luc gametocytes after 24 hrs by BacTiter-Glo assay; format: functional, organism-based; conditions: NF54, 24 h
How it was run: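 Late-stage PfNF54 gametocytes produced in vitro; gametocytocidal IC50 via luciferase reporter and ATP bioluminescence platforms; n=3 independent biological replicates in technical triplicates, ± S.E.M.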

CHO = assay: Cytotoxicity against CHO cells after 48 hrs by MTT assay; format: cell-based; conditions: Cricetulus griseus
[5] = Selectivity index, ratio of IC50 for CHO cells to IC50 for chloroquine-sensitive asexual blood stage of Plasmodium falciparum NF54 infected in human RBC; format: toxicity; conditions: Chinese hamster, read-out: Ratio IC50
How it was run: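 Selectivity index taken as the ratio of the CHO-cell IC50 to the P. falciparum NF54 IC50.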

[6] = target: Voltage-gated inwardly rectifying potassium channel KCNH2 (Homo sapiens, UniProt Q12809); assay: Inhibition of human ERG expressed in CHO cells assessed as reduction in peak channel current by IonWork patch-clamp electrophysiology method; format: cell-based
hERG (KCNH2) [7] = target: T1, hERG (KCNH2) (Homo sapiens, UniProt Q12809); assay: Inhibition of human ERG expressed in CHO cells assessed as reduction in peak channel current at 0.3 uM by IonWork patch-clamp electrophysiology method relative to control; format: cell-based; conditions: CHO cells expressing human ERG
Plasmodium berghei = assay: Antimalarial activity against liver stage form of luciferase transfected Plasmodium berghei sporozoites infected in human HuH7 cells preincubated with host cells for 1 hr followed by plasmodial infection and measured after 48 hrs by bioluminescence method; format: functional, organism-based; conditions: Huh-7
hERG (KCNH2) [8] = target: T1, hERG (KCNH2); assay: Inhibition of human ERG expressed in CHO cells assessed as reduction in peak channel current at 10 uM by IonWork patch-clamp electrophysiology method relative to control; format: cell-based; conditions: CHO cells expressing human ERG
How it was run: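 hERG potassium channel profiled by IonWorks patch-clamp electrophysiology, with 10 μM as the highest concentration tested. Values are the mean of 3 results from experiments run as biological and technical triplicates.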

T1 sequence (Q12809 whole entry): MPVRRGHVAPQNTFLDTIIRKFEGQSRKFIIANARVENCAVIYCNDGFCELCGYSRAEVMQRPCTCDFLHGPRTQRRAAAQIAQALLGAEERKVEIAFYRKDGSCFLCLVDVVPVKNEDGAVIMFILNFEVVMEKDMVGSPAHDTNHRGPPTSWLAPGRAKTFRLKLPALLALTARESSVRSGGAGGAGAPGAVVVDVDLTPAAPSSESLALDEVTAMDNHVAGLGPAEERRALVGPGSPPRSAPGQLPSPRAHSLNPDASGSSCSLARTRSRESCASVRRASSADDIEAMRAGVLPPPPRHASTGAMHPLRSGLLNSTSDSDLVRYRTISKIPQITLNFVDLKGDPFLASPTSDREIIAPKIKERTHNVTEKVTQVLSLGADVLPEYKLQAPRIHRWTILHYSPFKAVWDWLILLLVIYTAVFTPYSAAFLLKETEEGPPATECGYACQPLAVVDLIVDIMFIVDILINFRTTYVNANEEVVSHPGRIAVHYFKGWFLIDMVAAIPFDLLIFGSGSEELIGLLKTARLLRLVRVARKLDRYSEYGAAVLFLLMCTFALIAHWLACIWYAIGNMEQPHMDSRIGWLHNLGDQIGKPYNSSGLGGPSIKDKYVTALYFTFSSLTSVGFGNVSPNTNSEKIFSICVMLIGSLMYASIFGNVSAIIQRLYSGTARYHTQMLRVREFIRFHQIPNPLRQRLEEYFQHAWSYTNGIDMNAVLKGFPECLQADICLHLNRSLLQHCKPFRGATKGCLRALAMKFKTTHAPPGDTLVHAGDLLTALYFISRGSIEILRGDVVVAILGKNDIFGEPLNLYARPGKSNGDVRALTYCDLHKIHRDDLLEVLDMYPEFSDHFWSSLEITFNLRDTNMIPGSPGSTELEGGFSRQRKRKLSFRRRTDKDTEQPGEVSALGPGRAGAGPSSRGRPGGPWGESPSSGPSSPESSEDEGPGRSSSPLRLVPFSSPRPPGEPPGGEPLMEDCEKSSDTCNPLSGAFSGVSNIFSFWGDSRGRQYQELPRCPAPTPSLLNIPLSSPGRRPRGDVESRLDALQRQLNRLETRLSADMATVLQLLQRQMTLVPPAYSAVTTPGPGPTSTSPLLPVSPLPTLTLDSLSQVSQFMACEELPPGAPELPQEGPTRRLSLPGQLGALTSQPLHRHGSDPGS
Voltage-gated inwardly rectifying potassium channel KCNH2, sequence (Q12809 whole entry): as above

SMILES: CS(=O)(=O)c1ccc(CNc2cc(C(F)(F)F)c(C#N)c3nc4cc(Cl)c(Cl)cc4n23)cc1
- IC50 (Plasmodium falciparum [1]): 5.34 µM
- IC50 (Plasmodium falciparum [2]): 5.61 µM
- IC50 (Hemozoin): > 100 µM
- Ratio IC50 [3]: 1.05

SMILES: CN(C)c1ccc2nc3ccc(N(C)C)cc3[s+]c2c1 [METHYLENE BLUE ANHYDROUS]
- IC50 (Plasmodium falciparum [4]): 0.9 µM

SMILES: N#Cc1c(C(F)(F)F)cc(NCc2cccs2)n2c1nc1cc(Cl)c(Cl)cc12
- IC50 [6]: > 10 µM
- inhibition at 0.3 µM (hERG (KCNH2) [7]): 6.13%
- IC50 (Plasmodium falciparum [1]): 0.31 µM
- IC50 (CHO): 8.48 µM
- IC50 (Plasmodium falciparum [4]): 1.67 µM
- IC50 (Plasmodium berghei): 0.14 µM
- IC50 (Plasmodium falciparum [2]): 0.14 µM
- inhibition at 10 µM (hERG (KCNH2) [8]): < 40%
- selectivity ratio [5]: 27
- Ratio IC50 [3]: 0.45

SMILES: N#Cc1c(C(F)(F)F)cc(NS(=O)(=O)c2ccc(OC(F)(F)F)cc2)n2c1nc1cc(Cl)c(Cl)cc12
- IC50 (Plasmodium falciparum [1]): 6.73 µM
- IC50 (Plasmodium falciparum [2]): 5.85 µM
- IC50 (Hemozoin): 78 µM
- Ratio IC50 [3]: 0.87

SMILES: CCCOc1ccc(Nc2cc(C(F)(F)F)c(C#N)c3nc4ccccc4n23)cc1
- IC50 (Plasmodium falciparum [1]): 1.16 µM

SMILES: NC(=O)c1c(C(F)(F)F)cc(NCc2ccc(OC(F)(F)F)cc2)n2c1nc1ccccc12
- IC50 (Plasmodium falciparum [1]): 5.16 µM
- IC50 (Plasmodium falciparum [2]): 7.59 µM
- Ratio IC50 [3]: 1.47

SMILES: FC(F)(F)Oc1ccc(Nc2cc(C(F)(F)F)cc3nc4ccccc4n23)cc1
- IC50 (Plasmodium falciparum [1]): 4.24 µM
- IC50 (Plasmodium falciparum [2]): 3.36 µM
- Ratio IC50 [3]: 0.79

SMILES: Cc1csc(Nc2cc(C(F)(F)F)c(C#N)c3nc4ccccc4n23)n1
- IC50 (Plasmodium falciparum [1]): > 2.82 µM

SMILES: N#Cc1c(C(F)(F)F)cc(NCc2ncccn2)n2c1nc1ccccc12
- IC50 (Plasmodium falciparum [1]): 4.8 µM

SMILES: N#Cc1c(C(F)(F)F)cc(NCc2ccc(F)cc2)n2c1nc1ccccc12
- IC50 (Plasmodium falciparum [1]): 1.27 µM
- IC50 (CHO): 45 µM
- IC50 (Plasmodium berghei): 0.89 µM
- IC50 (Plasmodium falciparum [2]): 0.89 µM
- selectivity ratio [5]: 35
- Ratio IC50 [3]: 0.7

SMILES: N#Cc1c(C(F)(F)F)cc(NS(=O)(=O)c2ccccn2)n2c1nc1cc(Cl)c(Cl)cc12
- IC50 (Plasmodium falciparum [1]): > 6 µM
- IC50 (Hemozoin): > 100 µM

SMILES: N#Cc1c(C(F)(F)F)cc(N2CCNCC2)n2c1nc1cc(Cl)c(Cl)cc12
- IC50 (Plasmodium falciparum [1]): 8.11 µM

SMILES: N#Cc1c(C(F)(F)F)cc(NCc2ccc(O)cc2)n2c1nc1ccccc12
- IC50 (Plasmodium falciparum [1]): 8.74 µM

SMILES: N#Cc1c(C(F)(F)F)cc(N2CCNCC2)n2c1nc1ccccc12
- IC50 (Plasmodium falciparum [1]): 10 µM

Further lines, with some results ahead:

- IC50 (Plasmodium falciparum [1]): 5.52 µM
SMILES: COC(=O)c1c(C(F)(F)F)cc(Nc2ccc(OC(F)(F)F)cc2)n2c1nc1ccccc12

- IC50 (Plasmodium falciparum [1]): > 2.72 µM
SMILES: N#Cc1c(C(F)(F)F)cc(NCc2ccncc2)n2c1nc1ccccc12

- IC50 (Plasmodium falciparum [1]): > 2.52 µM
SMILES: N#Cc1c(C(F)(F)F)cc(Nc2ccnc(F)c2)n2c1nc1ccccc12

- IC50 (Plasmodium falciparum [1]): > 2.82 µM
SMILES: COc1ncnc(Nc2cc(C(F)(F)F)c(C#N)c3nc4ccccc4n23)c1OC

- IC50 (Plasmodium falciparum [1]): 10.2 µM
SMILES: N#Cc1c(C(F)(F)F)cc(NCc2ccc(S(N)(=O)=O)cc2)n2c1nc1ccccc12

- IC50 (Plasmodium falciparum [1]): 2.98 µM
SMILES: CN(C)c1ccc(CNc2cc(C(F)(F)F)c(C#N)c3nc4ccccc4n23)cc1

- IC50 (Plasmodium falciparum [1]): 2.36 µM
SMILES: N#Cc1ccc(Nc2cc(C(F)(F)F)c(C#N)c3nc4ccccc4n23)cc1

- IC50 (Plasmodium falciparum [1]): 1.49 µM
SMILES: Cc1ccc(CNc2cc(C(F)(F)F)c(C#N)c3nc4ccccc4n23)cc1
- IC50 (CHO): 25 µM
- selectivity ratio [5]: 17

- IC50 (Plasmodium falciparum [1]): 6.11 µM
SMILES: N#Cc1c(C(F)(F)F)cc(NCc2ccccc2)n2c1nc1ccccc12

- IC50 (Plasmodium falciparum [1]): 2.14 µM
SMILES: Cc1ccc(Nc2cc(C(F)(F)F)c(C#N)c3nc4ccccc4n23)cc1

- IC50 (Plasmodium falciparum [1]): > 2.83 µM
SMILES: N#Cc1c(C(F)(F)F)cc(Nc2ccccc2)n2c1nc1ccccc12

- IC50 (Plasmodium falciparum [1]): > 10 µM
SMILES: CNC(=O)c1ccc(Nc2cc(C(F)(F)F)c(C#N)c3nc4ccccc4n23)cc1

- IC50 (Plasmodium falciparum [1]): > 2.68 µM
- IC50 (Hemozoin): > 100 µM
SMILES: CC(Nc1cc(C(F)(F)F)c(C#N)c2nc3ccccc3n12)c1ccc(S(C)(=O)=O)cc1 (configuration not stated)

- IC50 (Plasmodium falciparum [1]): > 6 µM
SMILES: NC(=O)c1c(C(F)(F)F)cc(NCc2ccc(F)cc2)n2c1nc1ccccc12

- IC50 (Plasmodium falciparum [1]): 1.59 µM
SMILES: COC(=O)c1ccc(Nc2cc(C(F)(F)F)c(C#N)c3nc4ccccc4n23)cc1
